Laboratory results: ChEMBL document CHEMBL2331413, “Novel in vivo active anti-malarials based on a hydroxy-ethyl-amine scaffold” (Bioorg Med Chem Lett, 2013)
Calls of active or inactive are those of the source. The calls are words filed in the database; no cut-off is given here.

Tests used:
[1] = test system: Plasmodium falciparum; assay: Antimalarial activity against chloroquine-sensitive Plasmodium falciparum NF54 infected in RBC after 72 hrs by [3H]hypoxanthine incorporation assay in presence of 0.5 % albumax; assay type: functional, organism-based
[2] = Metabolic stability in mouse liver microsomes; assay type: ADME, Microsome; conditions: read-out: Stability
Outline: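 In vitro metabolic stability was measured with a mouse liver microsomal preparation and expressed as intrinsic clearance in µl/(min mg).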

[3] = test system: Plasmodium berghei; assay: Antimalarial activity against GFP-transfected Plasmodium berghei ANKA in mouse blood assessed as inhibition of schizont maturation compound incubated for 16 hrs followed by 8 hrs of [3H]hypoxanthine incorporation; assay type: functional, organism-based
[4] = test system: Plasmodium falciparum; assay: Antimalarial activity against chloroquine-sensitive Plasmodium falciparum NF54 infected in RBC after 24 hrs by [3H]hypoxanthine incorporation assay in presence of 0.5 % albumax; assay type: functional, organism-based
[5] = test system: Plasmodium berghei; assay: Antimalarial activity against GFP-transfected Plasmodium berghei ANKA infected in mouse assessed as reduction in parasitemia at 100 mg/kg, po administered as single dose measured after 72 hrs by flow cytometry; assay type: functional; set-up: scale not given: the % may be the effect or the level left
[6] = test system: Plasmodium berghei; assay: Antimalarial activity against GFP-transfected Plasmodium berghei ANKA infected in mouse assessed as increase in host survival time at 100 mg/kg, po administered as single dose […]; assay type: functional
Outline: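 P. berghei-infected mouse model; a single oral dose of 100 mg/kg. Parasitemia was expressed relative to untreated control animals. Mean survival time in days was compared with that of untreated mice.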

[7] = test system: Plasmodium falciparum; assay: Antimalarial activity against chloroquine-sensitive Plasmodium falciparum NF54 infected in RBC after 72 hrs by [3H]hypoxanthine incorporation assay in presence of 50 % serum; assay type: functional, organism-based
[8] = test system: Plasmodium falciparum; assay: Antimalarial activity against chloroquine-resistant Plasmodium falciparum K1 infected in RBC by [3H]hypoxanthine incorporation assay in presence of 50 % serum; assay type: functional, organism-based
[9] = test system: Plasmodium falciparum; assay: Antimalarial activity against chloroquine-resistant Plasmodium falciparum K1 infected in RBC by [3H]hypoxanthine incorporation assay in presence of 0.5 % albumax; assay type: functional, organism-based
[10] = test system: Plasmodium falciparum; assay: Antimalarial activity against chloroquine-sensitive Plasmodium falciparum NF54 infected in RBC after 48 hrs by [3H]hypoxanthine incorporation assay in presence of 0.5 % albumax; assay type: functional, organism-based
[11] = test system: Plasmodium berghei; assay: Antimalarial activity against GFP-transfected Plasmodium berghei ANKA in mouse blood assessed as inhibition of schizont maturation after 72 hrs by [3H]hypoxanthine incorporation assay; assay type: functional, organism-based
[12] = test system: Plasmodium berghei; assay: Antimalarial activity against GFP-transfected Plasmodium berghei ANKA in mouse blood assessed as inhibition of schizont maturation after 48 hrs by [3H]hypoxanthine incorporation assay relative to control; assay type: functional, organism-based

Row | SMILES | IC50 [1] | microsomal CLint [2] | IC50 [3] | IC50 [4] | Activity [5] | Survival [6] | IC50 [7] | IC50 [8] | IC50 [9] | IC50 [10] | Activity [11] | Activity [12]
1 | CCCN(CCC)Cc1cc(CNC[C@@H](O)[C@H](Cc2ccccc2)NC(=O)c2ccc(N3CCN(C)CC3)cc2)ccc1O | 65 nM | 90 µL/min/mg | 140 nM | 69 nM | 87% | 7 days | 42 nM | 9.5 nM | 13 nM | 50 nM |  | 
2 | C[C@@H](NC[C@@H](O)[C@H](Cc1ccccc1)NC(=O)c1ccc(Nc2ccc(CN3CCCCC3)c(O)c2)cc1)c1ccccc1 | 3.6 nM | 415 µL/min/mg | 172 nM | 25 nM |  |  | 3.3 nM |  |  | < 7.8 nM |  | 
3 | CCCN(CCC)Cc1cc(CNC[C@@H](O)[C@H](Cc2ccccc2)NC(=O)c2ccc(Nc3ccnc(C)c3)cc2)ccc1O | 158 nM |  |  |  |  |  | 80 nM | 93 nM | 149 nM |  |  | 
4 | C[C@@H](NC[C@@H](O)[C@H](Cc1ccccc1)NC(=O)c1cccc(S(=O)(=O)N2CCN(C)CC2)c1)c1ccccc1 | 98 nM | 908 µL/min/mg |  |  |  |  | 138 nM |  |  |  |  | 
5 | CCCN(CCC)Cc1cc(Nc2ccc(C(=O)N[C@@H](Cc3ccccc3)[C@H](O)CN[C@H](C)c3ccccc3)cc2)ccc1O | 9.4 nM |  |  | 77 nM |  |  | 13 nM | < 7.8 nM | 11 nM | 11 nM |  | 
6 | Cc1cc(Nc2ccc(C(=O)N[C@@H](Cc3ccccc3)[C@H](O)CN[C@H](C)c3ccccc3)cc2)cc(C)n1 | 8.7 nM |  | 329 nM | 198 nM |  |  | 23 nM | 20 nM | 9 nM | 11 nM | Active | Active
7 | C[C@@H](NC[C@@H](O)[C@H](Cc1ccccc1)NC(=O)c1ccc(Nc2ccc(O)c(CN3CCCC3)c2)cc1)c1ccccc1 | 17 nM |  |  | 174 nM |  |  | 4.9 nM | < 7.8 nM | < 7.8 nM | < 7.8 nM |  | 
8 | CCCN(CCC)C(=O)c1cccc(C(=O)N[C@@H](Cc2ccccc2)[C@H](O)CNC2CCCC2)c1 | 7.1 nM |  |  |  |  |  |  | 36 nM | 12 nM |  |  | 
9 | CCCN(CCC)Cc1cc(C(=O)N[C@@H](Cc2ccccc2)[C@H](O)CN[C@H](C)c2ccccc2)ccc1O | 118 nM |  | > 500 nM | 151 nM |  |  | 334 nM |  |  | 83 nM |  | 
10 | C[C@@H](NC[C@@H](O)[C@H](Cc1ccccc1)NC(=O)c1ccc(Nc2ccncc2)cc1)c1ccccc1 | 20 nM | 112 µL/min/mg | 307 nM | 169 nM |  |  | 36 nM | 48 nM | 27 nM | 26 nM | Active | Active
11 | C[C@@H](NC[C@@H](O)[C@H](Cc1ccccc1)NC(=O)c1ccc(NC2CCN(C)CC2)cc1)c1ccccc1 | 4 nM | 76 µL/min/mg |  | > 500 nM |  |  | 12 nM | 16 nM | 7 nM | < 7.8 nM |  | 
12 | CCCN(CCC)C(=O)c1ccc(C(=O)N[C@@H](Cc2ccccc2)[C@H](O)CN[C@H](C)c2ccccc2)cc1 | 1.6 nM | > 1250 µL/min/mg | > 500 nM | > 500 nM |  |  | 6.5 nM |  |  |  |  | 
13 | CN1CCN(c2ccc(C(=O)N[C@@H](Cc3ccccc3)[C@H](O)CNCc3ccc(O)c(CN4CCCCC4)c3)cc2)CC1 | 120 nM |  |  | 158 nM |  |  | 57 nM | 28 nM | 36 nM | 102 nM |  | 
14 | Cc1cc(Nc2ccc(C(=O)N[C@@H](Cc3ccccc3)[C@H](O)CN[C@H](C)c3ccccc3)cc2)ccn1 | 9.8 nM | 69 µL/min/mg | 228 nM | 173 nM | 33% | 3 days | 29 nM | 26 nM | 16 nM |  | Active | Active
15 | CCN(CC)Cc1cc(Nc2ccc(C(=O)N[C@@H](Cc3ccccc3)[C@H](O)CNC3CCCC3)cc2)ccc1O | 78 nM |  |  |  |  |  | 51 nM | 44 nM | 54 nM |  |  | 
16 | C[C@@H](NC[C@@H](O)[C@H](Cc1ccccc1)NC(=O)c1ccc(N2CCN(C)CC2)cc1)c1ccccc1 | 8.7 nM | 80 µL/min/mg | > 500 nM | > 500 nM |  |  | 8.5 nM | 32 nM | 19 nM |  |  | 
17 | C[C@@H](NC[C@@H](O)[C@H](Cc1ccccc1)NC(=O)c1ccc(C(=O)N2CCN(C)CC2)cc1)c1ccccc1 | 0.6 nM | 75 µL/min/mg | > 500 nM | > 500 nM |  |  | < 0.6 nM |  |  |  |  | 
18 | C[C@@H](NC[C@@H](O)[C@H](Cc1ccccc1)NC(=O)c1ccc(N(C)C2CCN(C)CC2)cc1)c1ccccc1 | 4.4 nM | 71 µL/min/mg |  | > 500 nM |  |  | 14 nM |  | 7.1 nM | < 7.8 nM |  | 
19 | C[C@@H](NC[C@@H](O)[C@H](Cc1ccccc1)NC(=O)c1ccc(CN2CCCCC2)c(O)c1)c1ccccc1 | 4.9 nM |  |  |  |  |  | 5.9 nM | 7.8 nM | < 7.8 nM |  |  | 
20 | CCCN(CCC)Cc1cc(C2CCC(NC[C@@H](O)[C@H](Cc3ccccc3)NC(=O)c3ccc(N4CCN(C)CC4)cc3)CC2)ccc1O (some centres not stated) | 19 nM | 74 µL/min/mg | 143 nM | 20 nM |  |  |  |  |  | 19 nM |  | 
21 | C[C@@H](NC[C@@H](O)[C@H](Cc1ccccc1)NC(=O)c1cccc(O)c1CN1CCCCC1)c1ccccc1 | 4.9 nM |  | > 500 nM | 235 nM |  |  | 5.9 nM |  |  | < 7.8 nM |  | 
22 | C[C@@H](NC[C@@H](O)[C@H](Cc1ccccc1)NC(=O)c1ccc(N(C)c2ccncc2)cc1)c1ccccc1 | 21 nM | 180 µL/min/mg | > 500 nM | 249 nM |  |  | 35 nM | 42 nM | 38 nM | 27 nM | Active | Active
23 | CCN(CC)Cc1cc(Nc2cccc(C(=O)N[C@@H](Cc3ccccc3)[C@H](O)CNC3CCCC3)c2)ccc1O | 23 nM |  |  |  |  |  | 67 nM | 127 nM | 30 nM |  |  | 
24 | C[C@@H](NC[C@@H](O)[C@H](Cc1ccccc1)NC(=O)c1ccc(C(=O)N2CCCCC2)cc1)c1ccccc1 | 0.9 nM | 860 µL/min/mg | > 500 nM | > 500 nM |  |  | 1.3 nM |  |  |  |  | 
25 | CCCN(CCC)C(=O)c1cccc(C(=O)N[C@@H](Cc2ccccc2)[C@H](O)CN[C@H](C)c2ccccc2)c1 | 2 nM | > 1250 µL/min/mg | > 500 nM | > 500 nM |  |  | 10 nM |  |  | < 3.1 nM |  | 
